The source of these data is PubChem BioAssay.

Activity calls are given as the source filed them.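 The calls were made as follows, unless noted: active = GFP response above 150% of the DMSO level; inconclusive = fewer than 70 events counted for a yeast strain; inactive = the rest.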

Assay [1] in a line: hit retest on RPL19A-GFP reporter strain – cell-based, S. cerevisiae, flow cytometry, cherry picks, mother/daughter gates, confirmation (AID 2270;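 active = GFP response below 50% of the DMSO control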). To be noted: 3 h, at 10 µM, stronger effect = lower value, 100 = same GFP as DMSO wells. A general note: In flow cytometry, cells or beads pass a laser one at a time.
Assay [2] can be described thus: yeast TOR pathway reporter LAP4-GFP change – cell-based, cherry picks, flow cytometry, mother/daughter gates, confirmation (AID 2271;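 active = GFP response above 150% of the DMSO control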;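 also: ratio of sample to DMSO plate mean so 100% equals DMSO level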). The conditions noted are these: S. cerevisiae LAP4-GFP strain, 3 h, at 10 µM, stronger effect = higher value, 100 means same as DMSO control. In outline: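 System – GFP-fusion yeast strain · Amount – 0.2 OD600 cells · Buffer or medium – SC growth medium · Dosing – single test-compound dose, 10 µM final · Schedule – 3 h treatment at 30 °C with rotation · Detection – GFP by flow cytometry · Read-out – per-gate (all, mother, daughter) GFP response vs DMSO · Benchmarks – positive rapamycin (400 ng/mL), negative DMSO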

Assay [3] is described as follows: TOR pathway reporter MEP2-GFP, retest of hits – S. cerevisiae, flow cytometry GFP, cherry picks, confirmation (AID 2272;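 active = GFP response above 150% of the DMSO control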;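 also: ratio of well signal to plate DMSO mean so 100% equals DMSO level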). To be noted: S. cerevisiae MEP2-GFP strain, 3 h, at 10 µM, stronger effect = higher value.
A short description of assay [4]: yeast AGP1-GFP fluorescence change, single-dose – cell-based, flow cytometry, S. cerevisiae, cherry picks, confirmation (AID 2273).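 Also: median GFP channel fluorescence over the whole cell population gate.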 The conditions noted are these: S. cerevisiae AGP1-GFP strain, 3 h, at 10 µM.
The nature of assay [5]: TOR pathway CIT2 reporter hit retest – S. cerevisiae, GFP fusion, cherry picks, mother/daughter gates, confirmation (AID 2274). To be noted: S. cerevisiae CIT2-GFP strain, flow cytometry, 3 h, at 10 µM, stronger effect = higher value.
Where [6] appears, read: measured here: daughter cell gate.
[7] abbreviates: measured here: mother cell gate.
Where [8] appears, read: measured here: daughter cell gate response.
The mark [9] stands for this setting: measured here: mother cell gate response.

Turning to `O=C(NNC(=S)NC(=O)c1ccco1)c1ccc(F)cc1`, the GFP response vs DMSO in assay [1] is 106% (inactive); in assay [1] (setting [6]) it was 106%; in assay [1] (setting [7]) it was 105%; in assay [3] it was 115% (inactive). Further, the GFP response relative to DMSO in assay [2] was 115% (inactive); in assay [2] (setting [8]), 115%; in assay [2] (setting [9]), 114%. The GFP response, % of DMSO in assay [4] was 104% (inactive); in assay [5], 107% (inactive); in assay [5] (setting [6]) it was 116%; in assay [5] (setting [7]), 102%.
Regarding `COc1ccc2c(c1)c(C(C)=O)c(C)n2-c1ccccc1OC`, the GFP response vs DMSO in assay [1] is 96.5% (inactive); in assay [1] (setting [6]), 97.8%; in assay [1] (setting [7]) it was 95.4%; in assay [3] it was 101% (inactive). The GFP response relative to DMSO in assay [2] was 101% (inactive); in assay [2] (setting [8]), 99%; in assay [2] (setting [9]), 101%. Further, the GFP response, % of DMSO in assay [4] is 107% (inactive); in assay [5], 103% (inactive); in assay [5] (setting [6]), 101%; in assay [5] (setting [7]) it was 103%.
Regarding `O=C(Nc1ccc(NC(=O)c2cc3ccccc3o2)cc1)c1ccco1`, the GFP response vs DMSO was 100% (inactive) in assay [1], 97.6% in assay [1] (setting [6]), 101% in assay [1] (setting [7]) and 101% (inactive) in assay [3]. For the same compound, the GFP response relative to DMSO in assay [2] is 97% (inactive); in assay [2] (setting [8]), 95.9%; in assay [2] (setting [9]), 97.3%. The GFP response, % of DMSO in assay [4] was 106% (inactive); in assay [5], 98.8% (inactive); in assay [5] (setting [6]), 99.2%; in assay [5] (setting [7]), 98.1%.
For the compound `CCOC(=O)c1ccc(NC(=O)c2nc(S(=O)(=O)Cc3ccccc3)ncc2Cl)cc1`, the GFP response vs DMSO is 99.5% (inactive) in assay [1], 99% in assay [1] (setting [6]), 98.9% in assay [1] (setting [7]) and 102% (inactive) in assay [3]. The GFP response relative to DMSO in assay [2] was 93.8% (inactive); in assay [2] (setting [8]), 95.6%; in assay [2] (setting [9]) it was 95.2%. The GFP response, % of DMSO in assay [4] was 101% (inactive); in assay [5] it was 97.8% (inactive); in assay [5] (setting [6]) it was 94.8%; in assay [5] (setting [7]) it was 97.7%.
For the compound `O=C(O)Cc1csc(-c2cccc(Oc3ccccc3)c2)n1`, the GFP response vs DMSO in assay [1] is 100% (inactive); in assay [1] (setting [6]), 97.8%; in assay [1] (setting [7]) it was 101%; in assay [3], 100% (inactive). Further, the GFP response relative to DMSO in assay [2] was 105% (inactive); in assay [2] (setting [8]), 98.7%; in assay [2] (setting [9]), 106%. Also, the GFP response, % of DMSO is 95.4% (inactive) in assay [4], 93.9% (inactive) in assay [5], 93.2% in assay [5] (setting [6]) and 93.4% in assay [5] (setting [7]).
With `CCc1nnc(NC(=O)c2nc(S(=O)(=O)Cc3cccc(C)c3)ncc2Cl)s1`, the GFP response vs DMSO in assay [1] was 93.9% (inactive); in assay [1] (setting [6]), 93.1%; in assay [1] (setting [7]), 92.7%; in assay [3], 104% (inactive). The values for the GFP response relative to DMSO in assay [2], in assay [2] (setting [8]) and in assay [2] (setting [9]) were 105% (inactive), 102% and 102%, respectively. For the same compound, the GFP response, % of DMSO in assay [4] is 105% (inactive); in assay [5], 99.3% (inactive); in assay [5] (setting [6]), 100%; in assay [5] (setting [7]), 98%.
`Cc1nc2c(-c3ccc(F)cc3)c(C)nn2c(N2CCOCC2)c1C`: the GFP response vs DMSO in assay [1] is 100% (inactive); in assay [1] (setting [6]), 101%; in assay [1] (setting [7]), 100%; in assay [3], 104% (inactive). Also, the values for the GFP response relative to DMSO in assay [2], in assay [2] (setting [8]) and in assay [2] (setting [9]) were 96.5% (inactive), 96.5% and 97.5%, respectively. Moreover, the GFP response, % of DMSO in assay [4] was 98.7% (inactive); in assay [5], 104% (inactive); in assay [5] (setting [6]), 104%; in assay [5] (setting [7]) it was 101%.
Turning to `Cc1ccc(-c2noc(CCC(=O)Nc3ccccc3C)n2)cc1`, the GFP response vs DMSO was 98% (inactive) in assay [1], 97% in assay [1] (setting [6]), 96.5% in assay [1] (setting [7]) and 106% (inactive) in assay [3]. Moreover, the GFP response relative to DMSO is 111% (inactive) in assay [2], 104% in assay [2] (setting [8]) and 112% in assay [2] (setting [9]). Also, the GFP response, % of DMSO in assay [4] was 100% (inactive); in assay [5], 100% (inactive); in assay [5] (setting [6]) it was 101%; in assay [5] (setting [7]), 98.2%.
On to `CSC1=NS(=O)(=O)c2c(C)nn(C)c2S1`, for which the GFP response vs DMSO in assay [1] is 88.7% (inactive); in assay [1] (setting [6]), 91%; in assay [1] (setting [7]) it was 85.8%; in assay [3] it was 110% (inactive). Also, the GFP response relative to DMSO was 156% (active) in assay [2], 159% in assay [2] (setting [8]) and 152% in assay [2] (setting [9]). The GFP response, % of DMSO was 104% (inactive) in assay [4], 84.7% (inactive) in assay [5], 90.5% in assay [5] (setting [6]) and 78.1% in assay [5] (setting [7]).
As to `O=C(CSc1cccc[n+]1[O-])c1cc2ccccc2o1`, the GFP response vs DMSO in assay [1] was 104% (inactive); in assay [1] (setting [6]) it was 107%; in assay [1] (setting [7]) it was 103%; in assay [3], 109% (inactive). The figures for the GFP response relative to DMSO in assay [2], in assay [2] (setting [8]) and in assay [2] (setting [9]) were 138% (inactive), 126% and 137%, respectively. Further, the GFP response, % of DMSO was 97.2% (inactive) in assay [4], 107% (inactive) in assay [5], 111% in assay [5] (setting [6]) and 104% in assay [5] (setting [7]).
As for `O=C(Nc1nc(-c2ccc(Cl)s2)cs1)c1cccs1`, the GFP response vs DMSO is 93.8% (inactive) in assay [1], 91% in assay [1] (setting [6]), 93.7% in assay [1] (setting [7]) and 97.2% (inactive) in assay [3]. The GFP response relative to DMSO is 113% (inactive) in assay [2], 107% in assay [2] (setting [8]) and 119% in assay [2] (setting [9]). The GFP response, % of DMSO in assay [4] is 98.8% (inactive); in assay [5] it was 83.3% (inactive); in assay [5] (setting [6]), 85.2%; in assay [5] (setting [7]), 82.6%.
On to `CCCc1[nH]nc2c1C(c1ccc(O)cc1OCC)C(C#N)=C(N)O2` (configuration not stated), for which the GFP response vs DMSO in assay [1] was 102% (inactive); in assay [1] (setting [6]), 104%; in assay [1] (setting [7]) it was 100%; in assay [3], 106% (inactive). The GFP response relative to DMSO was 92.9% (inactive) in assay [2], 99% in assay [2] (setting [8]) and 92.3% in assay [2] (setting [9]). The GFP response, % of DMSO in assay [4] is 101% (inactive); in assay [5] it was 104% (inactive); in assay [5] (setting [6]), 105%; in assay [5] (setting [7]) it was 104%.
Turning to `O=C(N/N=C/c1ccccc1Cl)c1cccc(F)c1`, the GFP response vs DMSO is 101% (inactive) in assay [1], 98.1% in assay [1] (setting [6]), 99.8% in assay [1] (setting [7]) and 101% (inactive) in assay [3]. In addition, the GFP response relative to DMSO in assay [2] was 103% (inactive); in assay [2] (setting [8]), 101%; in assay [2] (setting [9]), 104%. Moreover, the GFP response, % of DMSO was 98.8% (inactive) in assay [4], 100% (inactive) in assay [5], 101% in assay [5] (setting [6]) and 98.1% in assay [5] (setting [7]).
Take `CS/C(N)=N/N=C/c1ccc2c(c1)OCO2`: the GFP response vs DMSO in assay [1] is 97.8% (inactive); in assay [1] (setting [6]) it was 98.9%; in assay [1] (setting [7]), 97.7%; in assay [3], 100% (inactive). Moreover, the GFP response relative to DMSO in assay [2] was 106% (inactive); in assay [2] (setting [8]) it was 102%; in assay [2] (setting [9]), 108%. Also, the GFP response, % of DMSO is 102% (inactive) in assay [4], 103% (inactive) in assay [5], 103% in assay [5] (setting [6]) and 102% in assay [5] (setting [7]).
`O=Nc1c(O)c2ccccc2c2ccccc12`: the GFP response vs DMSO in assay [1] was 113% (inactive); in assay [1] (setting [6]), 109%; in assay [1] (setting [7]) it was 111%; in assay [3] it was 111% (inactive). Moreover, the figures for the GFP response relative to DMSO in assay [2], in assay [2] (setting [8]) and in assay [2] (setting [9]) were 114% (inactive), 113% and 119%, respectively. Besides, the GFP response, % of DMSO in assay [4] was 104% (inactive); in assay [5], 107% (inactive); in assay [5] (setting [6]), 106%; in assay [5] (setting [7]) it was 105%.
Take `COC(=O)Nc1c(-c2ccccc2)nc2ccc(C)cn12`: the GFP response vs DMSO in assay [1] was 101% (inactive); in assay [1] (setting [6]) it was 98.7%; in assay [1] (setting [7]), 102%; in assay [3] it was 102% (inactive). For the same compound, the GFP response relative to DMSO in assay [2] is 96.2% (inactive); in assay [2] (setting [8]) it was 97.2%; in assay [2] (setting [9]) it was 98.3%. For the same compound, the GFP response, % of DMSO in assay [4] is 103% (inactive); in assay [5] it was 104% (inactive); in assay [5] (setting [6]), 101%; in assay [5] (setting [7]), 107%.
In the case of `Cc1ccc(-c2ccc(CCC(=O)O)o2)cc1`, the GFP response vs DMSO in assay [1] is 102% (inactive); in assay [1] (setting [6]), 95.9%; in assay [1] (setting [7]) it was 101%; in assay [3] it was 95.7% (inactive). For the same compound, the GFP response relative to DMSO in assay [2] is 147% (inactive); in assay [2] (setting [8]) it was 139%; in assay [2] (setting [9]), 150%. Also, the GFP response, % of DMSO was 94.8% (inactive) in assay [4], 90% (inactive) in assay [5], 85% in assay [5] (setting [6]) and 90.2% in assay [5] (setting [7]).
